ChEMBL document CHEMBL1143008, “Synthesis and biological evaluation of chiral alpha-aminoanilides with central antinociceptive activity” (2007)

How the values were obtained:
Format in all cases: functional
Mus musculus [1] = experiment: Antinociceptive effect in Swiss Albino mouse assessed as licking latency at 50 mg/kg, sc after 15 mins by hotplate test; settings: route subcutaneous
Method in brief: (§1)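 Hot-plate test at 52.5 ± 0.1 °C in male Swiss albino mice (23-30 g) after s.c. dosing. The endpoint was fore- or hind-paw licking, timed before and at intervals up to 60 min. Mice scoring below 12 or above 18 s at pretest were rejected, with a 45 s cutoff. Mean ± SEM.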

Mus musculus [2] = experiment: Antinociceptive activity in sc dosed Swiss Albino mouse by hotplate test
Method in brief: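 Male Swiss albino mice (23-30 g), s.c. dosing. Paw-licking latency on a 52.5 ± 0.1 °C hot plate, read before and up to 60 min after dosing. Mice outside 12-18 s at pretest were excluded; cutoff was 45 s. […] was fitted from the dose-response data with a constrained four-parameter logistic model.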

Mus musculus [3] = experiment: Antinociceptive effect in atropine treated Swiss Albino mouse assessed as licking latency at 50 mg/kg, sc by hotplate test; settings: route subcutaneous
Method in brief: (§2)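 Antagonist pretreatment before s.c. test compound in male Swiss albino mice: atropine 5 mg/kg i.p., or hemicholinium-3 1 µg per mouse i.c.v. The i.c.v. dose was 5 µL in isotonic saline under ether anaesthesia. Paw-licking latency on a 52.5 °C hot plate was read at each compound's time of maximum effect, compared with saline-saline mice. Cutoff was 45 s.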

Mus musculus [4] = experiment: Effect on motor coordination in Swiss Albino mouse assessed as number of falls from rotarod at 50 mg/kg after 15 mins relative to CMC
Method in brief: (§3)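 Motor coordination of male Swiss albino mice on the rota-rod, counted as number of falls, before dosing and 15, 30 and 45 min after. Each value is the mean of 6-8 mice, compared with vehicle-treated controls.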

Mus musculus [5] = experiment: Effect on motor coordination in Swiss Albino mouse assessed as number of falls from rotarod at 50 mg/kg after 30 mins relative to CMC; method in brief: as §3
Mus musculus [6] = experiment: Effect on motor coordination in Swiss Albino mouse assessed as number of falls from rotarod at 50 mg/kg after 45 mins relative to CMC; method in brief: as §3
Mus musculus [7] = experiment: (§4) Antinociceptive effect in Swiss Albino mouse assessed as licking latency at 5 mg/kg, sc after 15 mins by hotplate test; settings: route subcutaneous
Mus musculus [8] = experiment: Antinociceptive effect in Swiss Albino mouse assessed as licking latency at 30 mg/kg, sc after 15 mins by hotplate test; settings: route subcutaneous; method in brief: as §1
Mus musculus [9] = experiment: Antinociceptive effect in atropine treated Swiss Albino mouse assessed as licking latency at 30 mg/kg, sc by hotplate test; settings: route subcutaneous; method in brief: as §2
Mus musculus [10] = experiment: Antinociceptive effect in Swiss Albino mouse assessed as licking latency at 15 mg/kg, sc after 15 mins by hotplate test; settings: route subcutaneous; method in brief: as §1
Mus musculus [11] = experiment: Antinociceptive effect in Swiss Albino mouse assessed as licking latency at 10 mg/kg, sc after 15 mins by hotplate test; settings: route subcutaneous
Mus musculus [12] = experiment: Antinociceptive effect in atropine treated Swiss Albino mouse assessed as licking latency at 10 mg/kg, sc by hotplate test; settings: route subcutaneous; method in brief: as §2
Mus musculus [13] = experiment: Effect on motor coordination in Swiss Albino mouse assessed as number of falls from rotarod at 10 mg/kg after 15 mins relative to CMC; method in brief: as §3
Mus musculus [14] = experiment: Effect on motor coordination in Swiss Albino mouse assessed as number of falls from rotarod at 10 mg/kg after 30 mins relative to CMC; method in brief: as §3
Mus musculus [15] = experiment: Effect on motor coordination in Swiss Albino mouse assessed as number of falls from rotarod at 10 mg/kg after 45 mins relative to CMC; method in brief: as §3
Mus musculus [16] = experiment: Antinociceptive effect in Swiss Albino mouse assessed as licking latency at 10 mg/kg, sc after 30 mins by hotplate test; settings: route subcutaneous
Method in brief: (§5)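 Male Swiss albino mice (23-30 g) got 1, 5 or 10 mg/kg s.c. or saline. Fore- or hind-paw licking latency on a 52.5 ± 0.1 °C plate was taken before dosing and at 15, 30, 45 and 60 min. Pretest range was 12-18 s (others rejected) with a 45 s cutoff. Each value is the mean of at least 10 mice; mean ± SEM.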

Mus musculus [17] = experiment: Antinociceptive effect in Swiss Albino mouse assessed as licking latency at 1 mg/kg, sc after 45 mins by hotplate test; settings: route subcutaneous; method in brief: as §5
Mus musculus [18] = experiment: Antinociceptive effect in Swiss Albino mouse assessed as licking latency at 5 mg/kg, sc after 45 mins by hotplate test; settings: route subcutaneous; method in brief: as §5
Mus musculus [19] = experiment: Antinociceptive effect in Swiss Albino mouse assessed as licking latency at 10 mg/kg, sc after 45 mins by hotplate test; settings: route subcutaneous; method in brief: as §5
Mus musculus [20] = experiment: Antinociceptive effect in Swiss Albino mouse assessed as licking latency at 1 mg/kg, sc after 60 mins by hotplate test; settings: route subcutaneous; method in brief: as §5
Mus musculus [21] = experiment: Antinociceptive effect in hemicolinium-3 treated Swiss Albino mouse assessed as licking latency at 10 mg/kg, sc by hotplate test; settings: route subcutaneous; method in brief: as §2
Mus musculus [22] = experiment: as §4; settings: route subcutaneous; method in brief: as §5; remark: listed apart in the source
Mus musculus [23] = experiment: Antinociceptive effect in Swiss Albino mouse assessed as licking latency at 1 mg/kg, sc after 15 mins by hotplate test; settings: route subcutaneous; method in brief: as §5
Mus musculus [24] = experiment: Antinociceptive effect in Swiss Albino mouse assessed as licking latency at 1 mg/kg, sc after 30 mins by hotplate test; settings: route subcutaneous; method in brief: as §5
Mus musculus [25] = experiment: Antinociceptive effect in Swiss Albino mouse assessed as licking latency at 5 mg/kg, sc after 30 mins by hotplate test; settings: route subcutaneous; method in brief: as §5
Mus musculus [26] = experiment: Antinociceptive effect in Swiss Albino mouse assessed as licking latency at 5 mg/kg, sc after 60 mins by hotplate test; settings: route subcutaneous; method in brief: as §5
Mus musculus [27] = experiment: Antinociceptive effect in Swiss Albino mouse assessed as licking latency at 10 mg/kg, sc after 60 mins by hotplate test; settings: route subcutaneous; method in brief: as §5
Mus musculus [28] = experiment: Effect on motor coordination in Swiss Albino mouse assessed as number of falls from rotarod at 30 mg/kg after 15 mins relative to CMC; method in brief: as §3
Mus musculus [29] = experiment: Effect on motor coordination in Swiss Albino mouse assessed as number of falls from rotarod at 30 mg/kg after 30 mins relative to CMC; method in brief: as §3
Mus musculus [30] = experiment: Effect on motor coordination in Swiss Albino mouse assessed as number of falls from rotarod at 30 mg/kg after 45 mins relative to CMC; method in brief: as §3
Mus musculus [31] = experiment: Antinociceptive effect in Swiss Albino mouse assessed as licking latency at 20 mg/kg, sc after 15 mins by hotplate test; settings: route subcutaneous; method in brief: as §1
Mus musculus [32] = experiment: Antinociceptive effect in Swiss Albino mouse assessed as licking latency at 40 mg/kg, sc after 15 mins by hotplate test; settings: route subcutaneous; method in brief: as §1
Mus musculus [33] = experiment: Antinociceptive effect in hemicolinium-3 treated Swiss Albino mouse assessed as licking latency at 50 mg/kg, sc by hotplate test; settings: route subcutaneous; method in brief: as §2

Structure (SMILES): Cc1cc(Cl)ccc1NC(=O)[C@H](C)N
- Activity (Mus musculus [1]): 21.1 s
- ED50 (Mus musculus [2]): 41.3 mg/kg
- Activity (Mus musculus [3]): 20.5 s

Structure (SMILES): Cc1cc(Cl)ccc1NC(=O)[C@@H](C)N
- Activity (Mus musculus [1]): 25.5 s
- ED50 (Mus musculus [2]): 39.2 mg/kg
- Activity (Mus musculus [3]): 25 s
- Activity (Mus musculus [4]): 1.5
- Activity (Mus musculus [5]): 1.1
- Activity (Mus musculus [6]): 0.8

Structure (SMILES): C[C@H](N)C(=O)Nc1ccc(Cl)cc1
- Activity (Mus musculus [7]): 15.8 s

Structure (SMILES): C[C@@H](N)C(=O)Nc1ccc(Cl)cc1
- Activity (Mus musculus [7]): 17.3 s

Structure (SMILES): Cc1cc(Cl)cc(C)c1NC(=O)[C@@H](C)N
- Activity (Mus musculus [8]): 23.2 s
- ED50 (Mus musculus [2]): 17.8 mg/kg
- Activity (Mus musculus [9]): 23.7 s

Structure (SMILES): Cc1ccccc1NC(=O)[C@H](C)N
- Activity (Mus musculus [10]): 16.2 s

Structure (SMILES): Cc1cc(Cl)cc(C)c1NC(=O)[C@H](N)C(C)C
- Activity (Mus musculus [1]): 17 s

Structure (SMILES): Cc1ccccc1NC(=O)[C@@H](C)N
- Activity (Mus musculus [11]): 17.1 s

Structure (SMILES): Cc1cccc(C)c1NC(=O)[C@@H](N)CC(C)C
- Activity (Mus musculus [11]): 21.3 s
- ED50 (Mus musculus [2]): 6.8 mg/kg
- Activity (Mus musculus [12]): 20.7 s

Structure (SMILES): Cc1cccc(C)c1N(C)C(=O)[C@@H](N)C(C)C
- Activity (Mus musculus [11]): 13.6 s

Structure (SMILES): Cc1cccc(C)c1NC(=S)[C@H](C)N
- Activity (Mus musculus [1]): 18.6 s

Structure (SMILES): Cc1cccc(C)c1NC(=S)[C@@H](C)N
- Activity (Mus musculus [1]): 18.8 s

Structure (SMILES): Cc1cc(Cl)cc(C)c1NC(=O)[C@@H](N)C(C)C
- Activity (Mus musculus [1]): 17.2 s

Structure (SMILES): Cc1cccc(C)c1NC(=O)[C@H](N)CC(C)C
- Activity (Mus musculus [11]): 20.7 s
- ED50 (Mus musculus [2]): 6.6 mg/kg
- Activity (Mus musculus [12]): 23.9 s
- Activity (Mus musculus [13]): 2.2
- Activity (Mus musculus [14]): 1.5
- Activity (Mus musculus [15]): 0.8

Structure (SMILES): Cc1cccc(C)c1NC(=O)[C@H](N)C(C)C
- Activity (Mus musculus [16]): 23.6 s
- Activity (Mus musculus [17]): 15.3 s
- Activity (Mus musculus [18]): 17.1 s
- Activity (Mus musculus [19]): 18.5 s
- Activity (Mus musculus [20]): 14.5 s
- Activity (Mus musculus [11]): 30.3 s
- ED50 (Mus musculus [2]): 5.7 mg/kg
- Activity (Mus musculus [12]): 16.9 s
- Activity (Mus musculus [21]): 17.5 s
- Activity (Mus musculus [22]): 23.7 s
- Activity (Mus musculus [23]): 16.5 s
- Activity (Mus musculus [24]): 17.2 s
- Activity (Mus musculus [25]): 20.6 s
- Activity (Mus musculus [26]): 14.9 s
- Activity (Mus musculus [27]): 15.1 s
- Activity (Mus musculus [13]): 2.3
- Activity (Mus musculus [14]): 1.2
- Activity (Mus musculus [15]): 0.9

Structure (SMILES): Cc1cc(Cl)cc(C)c1NC(=O)[C@H](C)N
- Activity (Mus musculus [8]): 25.1 s
- ED50 (Mus musculus [2]): 25.5 mg/kg
- Activity (Mus musculus [9]): 26.6 s
- Activity (Mus musculus [28]): 1.4
- Activity (Mus musculus [29]): 1.2
- Activity (Mus musculus [30]): 1

Structure (SMILES): Cc1cccc(C)c1N(C)C(=O)[C@H](N)C(C)C
- Activity (Mus musculus [31]): 13.6 s

Structure (SMILES): Cc1cc(Cl)ccc1NC(=O)[C@@H](N)C(C)C
- Activity (Mus musculus [32]): 19.9 s
- ED50 (Mus musculus [2]): 25.9 mg/kg

Structure (SMILES): Cc1cc(Cl)ccc1NC(=O)[C@H](N)C(C)C
- Activity (Mus musculus [8]): 27.9 s
- ED50 (Mus musculus [2]): 19.6 mg/kg
- Activity (Mus musculus [9]): 26.4 s
- Activity (Mus musculus [28]): 1.5
- Activity (Mus musculus [29]): 1.3
- Activity (Mus musculus [30]): 0.8

Structure (SMILES): Cc1cccc(C)c1NC(=O)[C@@H](N)C(C)C
- Activity (Mus musculus [11]): 15.8 s

Structure (SMILES): Cc1cccc(C)c1NC(=O)[C@@H](C)N [(R)-TOCAINIDE]
- Activity (Mus musculus [1]): 26.5 s
- ED50 (Mus musculus [2]): 33.6 mg/kg
- Activity (Mus musculus [3]): 17.5 s
- Activity (Mus musculus [33]): 18.6 s
- Activity (Mus musculus [4]): 1.7
- Activity (Mus musculus [5]): 1.4
- Activity (Mus musculus [6]): 0.9

Structure (SMILES): Cc1cccc(C)c1NC(=O)[C@H](C)N [S-TOCAINIDE]
- Activity (Mus musculus [1]): 14.3 s
